The structures appear in SMILES notation.

The assay has as its system HL-60. Put plainly: Antiproliferative activity against human HL60 cells by trypan blue assay. In kind it is functional. The gist of the method:
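HL-60 cells seeded at 1 × 10^5 cells/mL, exposed to test compound at 5, 10, 20, 40 or 60 µM for 3 days. Viable growth scored by trypan blue staining, with total cells counted on a hemocytometer. GI50 taken as the concentration halving cell growth. Reported as mean ± SD of three independent experiments, with adriamycin as positive control.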
The molecule `C=C1CC[C@@H]2[C@](C)(CO)[C@H](O)CC[C@@]2(C)[C@@H]1/C=C/C1=CCOC1=O` showed a GI50 of 25.6 µM. Next, `C=C1CC[C@H]2[C@@](C)(CCC(=O)[C@@]2(C)CO)[C@@H]1/C=C/C1=CCOC1=O`: 19.2 µM. In turn, `C=C1CC[C@@H]2[C@](C)(CO)[C@H](O)CC[C@@]2(C)[C@@H]1C/C=C1\C(=O)OC[C@H]1O` had a GI50 of 6.3 µM. The molecule `C=C1[C@H](O)C[C@@H]2[C@](C)(CO)[C@H](O)CC[C@@]2(C)[C@@H]1CCC1=CCOC1=O` yielded a GI50 of 22.5 µM. With `C=C1CC[C@@H]2[C@](C)(CO)[C@H](O)CC[C@@]2(C)[C@@H]1C[C@@H](O)[C@H]1C(=O)OC[C@H]1O` the figure was 26.6 µM; with `C=C1CC[C@@H]2[C@](C)(CO)[C@H](O)CC[C@@]2(C)[C@@H]1C[C@H](O)[C@@H]1C(=O)OC[C@H]1O`, 24.4 µM; with `C=C1CC[C@@H]2[C@](C)(CO)[C@H](O)CC[C@@]2(C)[C@@H]1CCO`, 24.9 µM. With `C=C1CC[C@@H]2[C@](C)(CO)[C@H](O)CC[C@@]2(C)[C@@H]1/C=C/C1=CC(OC)OC1=O` (some centres undefined) the figure was 26.4 µM; with `C=C1CC[C@@H]2[C@](C)(CO)CCC[C@@]2(C)[C@@H]1CC/C(=C/CO)CO`, 20.4 µM. With `C=C1CC[C@@H]2[C@](C)(CO)[C@H](O)CC[C@@]2(C)[C@@H]1/C=C/C(=O)O` the figure was 28.8 µM. For `C=C1CC[C@@H]2[C@](C)(CO)[C@H](O)CC[C@@]2(C)[C@@H]1CC/C(=C/CO)C(=O)O`, halving of growth (GI50) required 22.4 µM. With `C=C1CC[C@H]2[C@@](C)(CCC(=O)[C@@]2(C)CO)[C@@H]1CCC1=CCOC1=O` the figure was 22.8 µM; with `C=C1[C@@H](CCC2=CCOC2=O)[C@]2(C)CC[C@@H](O)[C@@](C)(CO)[C@H]2C[C@@H]1O`, 25.2 µM; with `C=C1CC[C@@H]2[C@](C)(CO)CCC[C@@]2(C)[C@@H]1CCC1=CCOC1=O` [ANDROGRAPANIN], 20 µM. Next, `C=C1CC[C@@H]2[C@](C)(CO[C@@H]3O[C@H](CO)[C@@H](O)[C@H](O)[C@H]3O)[C@H](O)CC[C@@]2(C)[C@@H]1C/C=C1/C(=O)OC[C@H]1O` [ANDROGRAPHISIDE]: 28.8 µM; `C=C1CC[C@@H]2[C@](C)(CO)[C@H](O)CC[C@@]2(C)[C@@H]1C/C=C1/C(=O)OC[C@H]1O` [ANDROGRAPHOLIDE]: 9.33 µM.

`C=C1CC[C@@H]2[C@](C)(CO)[C@H](O)CC[C@@]2(C)[C@@H]1CCC1=CCOC1=O` [DEOXYANDROGRAPHOLIDE]: growth was halved (GI50) at 25.5 µM. Next, `COc1cccc2c1C(=O)c1c(O)c3c(c(O)c1C2=O)C[C@@](O)(C(=O)CO)C[C@@H]3O[C@H]1C[C@H](N)[C@H](O)[C@H](C)O1` [DOXORUBICIN]: 0.018 µM; `C=C1CC[C@@H]2[C@](C)(CO[C@@H]3O[C@H](CO)[C@@H](O)[C@H](O)[C@H]3O)CCC[C@@]2(C)[C@@H]1CCC1=CCOC1=O` [NEOANDROGRAPHOLIDE]: 26.7 µM.

The term GI50 denotes the concentration giving 50% growth inhibition. High values mean less potent growth inhibition, low ones more potent growth inhibition.

Values taken from ChEMBL document CHEMBL1149900, “ent-Labdane diterpenoid lactone stereoisomers from Andrographis paniculata” (2008).
